Experimental data as given in ChEMBL document CHEMBL3120104, “Discovery of the first C-nucleoside HCV polymerase inhibitor (GS-6620) with demonstrated antiviral response in HCV infected patients” (J Med Chem, 2014).
Values after ≈ are worked out from the molar mass of the structure shown.

Assays:
Syrian golden hamster [1] = test: Cmax in golden syrian hamster assessed as liver triphosphate level at 5 mg/kg, po by LC/MS/MS analysis; type: ADME, organism-based, Mesocricetus auratus; parameters: dose 5 mg/kg, route oral; settings: in vivo
How it was run: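 Groups of 12 Golden Syrian hamsters were dosed orally at 5 mg-equiv/kg. Vehicle was EtOH/PEG400/water buffered with 50 mM pH 4 citrate at 2.5 mg-equiv/mL. Liver was homogenized in four volumes of ice-cold 0.1% KOH/67 mM EDTA in 70% MeOH containing 0.25 μM Cl-ATP, then centrifuged, dried and reconstituted in 1 mM ammonium phosphate pH 7.0. Triphosphate was measured by LC/MS/MS, with endogenous ATP checked for sample stability.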

[2] = Metabolic stability in human liver S9 fraction assessed as extraction at 2 uM after 90 mins by LC/MS/MS analysis; type: ADME, subcellular; settings: read-out: Stability
How it was run: (§1)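 Compound at 2 μM was incubated with human intestinal or hepatic S9 fraction plus NADPH and UDPGA for 90 min at 37 °C. Time-point samples were quenched in aqueous acetonitrile/methanol with internal standard and analysed by LC/MS/MS. Half-life came from an exponential first-order fit, and hepatic extraction was predicted from half-life using the well-stirred model.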

[3] = Half life in human intestinal S9 fraction at 2 uM by LC/MS/MS analysis; type: ADME, Intestine; how it was run: as §1
[4] = Permeability across basolateral to apical side in human Caco2 cells at 10 uM after 1 to 2 hrs by LC/MS/MS analysis; type: ADME, cell-based; settings: Caco-2, read-out: permeability
How it was run: (§2)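 Caco-2 monolayers were grown at least 21 days, and membrane integrity was checked by TEER after buffer equilibration. Test compound was dosed at 10 μM on the apical or basolateral side, in duplicate wells. Receiver samples at 1 and 2 h were precipitated with acetonitrile plus internal standard and run by LC/MS/MS.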

[5] = Permeability across apical to basolateral side in human Caco2 cells at 10 uM after 1 to 2 hrs by LC/MS/MS analysis; type: ADME, cell-based; settings: Caco-2, read-out: permeability; how it was run: as §2
[6] = Aqueous solubility of the compound in phosphate buffer at pH 7 by reverse-phase UPLC-UV method; type: physicochemical
How it was run: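 Excess solid was suspended in pH 7 phosphate buffer at ambient temperature, sonicated, then stirred for at least 2 h. After centrifugation, the supernatant was quantified by reverse-phase UPLC-UV.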

[7] = Lipophilicity, log D of the compound by HPLC/UV method; type: physicochemical
How it was run: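 A 10 mM DMSO stock was diluted 1:100 into 1:1 acetonitrile/water, shaken 30 min, and analysed by HPLC/UV on a C18 column with 20 mM ammonium acetate/acetonitrile mobile phase.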

[8] = Cytotoxicity against human HuH7 cells after 3 days by fluorescence assay; type: cell-based; settings: Huh-7 cells
How it was run: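 Huh-7 HCV replicon cells were seeded at 2000 cells/well in medium without Geneticin. Compounds were added as ten-point 1:3 DMSO dilutions in quadruplicate (final DMSO 0.44%), with […] as the 100% cytotoxicity control. After 3 days at 37 °C, cells were washed and given 400 nM calcein AM for 30 min at RT, and fluorescence read at ex 490/em 520 nm. Signal was normalized to DMSO and puromycin wells, and CC50 taken from a four-parameter Hill fit.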

Hepatitis C virus [9] = test: Antiviral activity against HCV genotype 1b infected in human HuH7 cells assessed as inhibition of viral replication after 3 days by luminescence assay; type: functional, organism-based, Hepacivirus hominis; settings: Huh-7, 72 h
How it was run: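 Multiplex replicon assay carrying a renilla luciferase reporter, with stable GT1b, 1a and 2a replicons and chimeric 2b, 3a, 4a, 5a and 6a replicons. 2000 replicon cells/well in medium without Geneticin. Ten-step 1:3 serial dilutions, four replicates, 0.44% DMSO final. Incubated 3 days at 37 °C, 5% CO₂. Luminescence normalised to DMSO wells and to protease-inhibitor (ITMN-191) wells. EC50 from a four-parameter Hill fit.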

Huh-7 = test: Prodrug coversion in human HuH7 cells assessed as triphosphate formation at 10 uM after 24 hrs by liquid chromatography coupled with mass spectrometry; type: ADME, cell-based; settings: huh-7, 24 h
How it was run: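 Huh-7 cells carrying the GT1b replicon, grown to confluency in 12-well plates (0.88 × 10⁶ cells/well). Exposed 24 h to 10 μM compound, then washed with ice-cold saline and extracted overnight in frozen 70% methanol. Dried extract resuspended in 1 mM ammonium phosphate pH 8.5. Triphosphate quantified by LC/triple-quadrupole MS.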

[10] = target: DNA-directed RNA polymerase, mitochondrial (Homo sapiens) (UniProt O00411); test: Inhibition of mitochondrial RNA polymerase (unknown origin) assessed as inhibition of single nucleotide incorporation; settings: concentration not given here
DNA-directed RNA polymerase, mitochondrial (Homo sapiens), sequence (O00411 whole entry): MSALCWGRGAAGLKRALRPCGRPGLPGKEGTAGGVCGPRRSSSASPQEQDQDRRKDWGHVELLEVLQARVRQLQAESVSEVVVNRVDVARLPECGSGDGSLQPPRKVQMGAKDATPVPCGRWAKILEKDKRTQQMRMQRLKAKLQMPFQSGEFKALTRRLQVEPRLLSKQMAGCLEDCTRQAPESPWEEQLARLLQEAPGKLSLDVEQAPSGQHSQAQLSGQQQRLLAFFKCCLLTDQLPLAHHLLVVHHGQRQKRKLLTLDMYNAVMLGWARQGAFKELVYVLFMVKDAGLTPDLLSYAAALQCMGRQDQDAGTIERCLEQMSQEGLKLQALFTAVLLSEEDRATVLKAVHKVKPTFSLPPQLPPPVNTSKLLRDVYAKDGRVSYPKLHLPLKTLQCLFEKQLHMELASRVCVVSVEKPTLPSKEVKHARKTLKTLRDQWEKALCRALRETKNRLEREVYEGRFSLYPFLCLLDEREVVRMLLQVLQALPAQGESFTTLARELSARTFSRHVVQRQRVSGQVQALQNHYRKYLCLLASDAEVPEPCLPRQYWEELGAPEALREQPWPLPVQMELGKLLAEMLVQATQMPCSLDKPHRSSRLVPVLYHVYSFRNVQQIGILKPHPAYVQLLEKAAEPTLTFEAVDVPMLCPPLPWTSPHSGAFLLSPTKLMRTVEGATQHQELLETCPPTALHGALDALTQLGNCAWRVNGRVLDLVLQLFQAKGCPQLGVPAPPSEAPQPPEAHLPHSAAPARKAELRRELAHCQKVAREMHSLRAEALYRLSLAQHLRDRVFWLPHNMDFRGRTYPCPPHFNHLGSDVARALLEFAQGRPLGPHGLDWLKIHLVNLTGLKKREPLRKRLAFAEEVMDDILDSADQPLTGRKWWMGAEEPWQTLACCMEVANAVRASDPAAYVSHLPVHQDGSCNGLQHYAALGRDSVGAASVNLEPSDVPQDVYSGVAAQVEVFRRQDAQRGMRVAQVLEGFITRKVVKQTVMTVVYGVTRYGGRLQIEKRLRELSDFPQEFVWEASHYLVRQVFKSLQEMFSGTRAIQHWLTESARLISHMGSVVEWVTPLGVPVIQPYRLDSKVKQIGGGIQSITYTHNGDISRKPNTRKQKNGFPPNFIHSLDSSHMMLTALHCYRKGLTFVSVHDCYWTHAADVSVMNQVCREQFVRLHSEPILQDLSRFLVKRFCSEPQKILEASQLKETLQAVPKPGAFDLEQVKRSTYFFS
How it was run: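 Reactions started with 500 μM (final) natural NTP or NTP analog. Time-point aliquots were quenched in EDTA/formamide, heated to 65 °C, resolved on 20% polyacrylamide/8 M urea gels, and product formation quantified by phosphorimaging.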

[11] = Oral bioavailability in golden syrian hamster at 5 mg/kg; type: ADME, organism-based, Mesocricetus auratus; settings: in vivo
Syrian golden hamster [12] = test: Cmax in golden syrian hamster assessed as liver triphosphate level at 1 mg/kg, iv by LC/MS/MS analysis; type: ADME, organism-based, Mesocricetus auratus; parameters: dose 1 mg/kg, route intravenous; settings: in vivo
How it was run: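 Golden Syrian hamsters in groups of 12, dosed iv at 1 mg-equiv/kg in EtOH/PEG400/water adjusted to pH 4 with HCl (0.5 mg-equiv/mL). Liver homogenised in ice-cold 70% MeOH with 0.1% KOH, 67 mM EDTA and 0.25 μM Cl-ATP internal standard, then centrifuged, dried and reconstituted. Triphosphate measured by LC/MS/MS; endogenous ATP checked for sample stability.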

[13] = Oral absorption in beagle dog at 5 mg/kg, po by LC/MS/MS analysis; type: ADME, organism-based, Canis lupus familiaris; parameters: dose 5 mg/kg, route oral; settings: in vivo
How it was run: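 Naive male beagle dogs were dosed once, orally at 5 mg/kg in EtOH/PEG 400/50 mM citrate buffer pH 4 (5/40/55), or intravenously at 0.5 mg/kg for reference. Plasma was sampled over 24 h and processed by acetonitrile precipitation. Bioavailability %F = AUC_po × Dose_iv / (AUC_iv × Dose_po).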

[14] = AUC (0 to infinity) in jagular vein cannulated beagle dog at 0.5 mg/kg, iv by LC/MS/MS analysis; type: ADME, organism-based, Canis lupus familiaris; parameters: time infinity, dose 0.5 mg/kg, route intravenous; settings: plasma
How it was run: (§3)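 Naive male beagle dogs got a single intravenous infusion of 0.5 mg/kg in EtOH/PEG 400/water 5/20/75, adjusted to pH 4 with HCl. EDTA-K3 blood was collected over 24 h and plasma isolated. Plasma was precipitated with acetonitrile to a final 60%, filtered, dried, reconstituted in 20% acetonitrile and analysed.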

[15] = AUC (0 to infinity) in portal vein cannulated beagle dog at 0.5 mg/kg, iv by LC/MS/MS analysis; type: ADME, organism-based, Canis lupus familiaris; parameters: time infinity, dose 0.5 mg/kg, route intravenous; settings: plasma; how it was run: as §3
[16] = Metabolic stability in serum (unknown origin); type: ADME
Hepatocyte = test: Prodrug coversion in human hepatocytes assessed as triphosphate formation assesed per million cells at 10 uM incubated for 1 hr followed by compound washout by liquid chromatography coupled with mass spectrometry; type: ADME, cell-based; parameters: dose 10 uM
How it was run: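 Confluent primary human hepatocytes (0.88 × 10⁶ cells/well, Williams E medium) were exposed to 10 μM compound for 1 h, then to drug-free medium for 23 h. Cells were collected during and after exposure and extracted. Triphosphate was quantified by LC/MS/MS and expressed per million cells.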

Hepatitis C virus [17] = test: Selectivity ratio of EC50 for HCV harboring NS5B RNA dependent RNA polymerase S282T mutant to EC50 for wild-type HCV; type: functional, Hepacivirus hominis

Compound	Cmax (Syrian golden hamster [1]) [nM]	hepatic extraction ratio at 1.5 h, 2 µM [2]	half-life at 2 µM [3] [h]	Papp B→A at 10 µM [4] [×10⁻⁶ cm/s]	Papp A→B at 10 µM [5] [×10⁻⁶ cm/s]	solubility [6] [µg/mL]	logD [7]	CC50 at 72 h [8] [nM]	EC50 (Hepatitis C virus [9]) [nM]	Drug metabolism (Huh-7) [µM]	inhibition [10] [%]	bioavailability [11] [%]	Cmax (Syrian golden hamster [12]) [nM]	Fa [13] [%]	AUC(0-inf) [14] [µM·h]	AUC(0-inf) [15] [µM·h]	Stability [16]	Drug metabolism (Hepatocyte)	Ratio EC50 (Hepatitis C virus [17])
C[C@H](NP(=O)(OC[C@H]1O[C@@](C#N)(c2ccc3c(N)ncnn23)[C@](C)(O)[C@@H]1O)Oc1ccccc1)C(=O)OCc1ccccc1 (stereo partly drawn)	860	0.93	2.15	25.3	3.35	0.05 (≈ 0.0803 µM)	2.2	63000	330										
C[C@@]1(O)[C@H](O)[C@@H](CO)O[C@@]1(C#N)c1ccc2c(N)ncnn12									> 89000	< 0.5	0.03								
CCOC(=O)[C@H](C)NP(=O)(OC[C@H]1O[C@@](C#N)(c2ccc3c(N)ncnn23)[C@](C)(O)[C@@H]1O)Oc1ccccc1 (stereo partly drawn)	570	0.89	1.15	2.98	0.17	108 (≈ 193 µM)	1.6	> 89000	1450			2.5	4480						
C[C@H](NP(=O)(OC[C@H]1O[C@@](C#N)(c2ccc3c(N)ncnn23)[C@](C)(O)[C@@H]1O)Oc1ccccc1)C(=O)OCC(C)(C)C (stereo partly drawn)	1440	0.94	1.42	29.1	0.69	115 (≈ 191 µM)	2.3	85000	180			5.6	5180	13	0.09	0.25			
CC[C@H](C)OC(=O)[C@H](C)NP(=O)(OC[C@H]1O[C@@](C#N)(c2ccc3c(N)ncnn23)[C@](C)(O)[C@@H]1O)Oc1ccccc1 (stereo partly drawn)	1270	0.93	9.87	17.9	1.47	200 (≈ 340 µM)	2.1	> 89000	230					16	0.12	0.8	Stable	Active	
CC(C)OC(=O)[C@H](C)NP(=O)(OC[C@H]1O[C@@](C#N)(c2ccc3c(N)ncnn23)[C@]2(C)OC(=O)O[C@H]12)Oc1ccccc1 (stereo partly drawn)	590						2.6	> 89000	1410				1920	29			Stable		
C[C@@]1(O)[C@H](O)[C@@H](CO)O[C@H]1n1ccc2c(N)ncnc21 [BETA-2'-C-METHYL-7-DEAZA-ADENOSINE]																			>95
COC(=O)[C@H](C)NP(=O)(OC[C@H]1O[C@@](C#N)(c2ccc3c(N)ncnn23)[C@](C)(O)[C@@H]1O)Oc1ccccc1 (stereo partly drawn)	290	0.9	3.17	4.64	0.41		1.3	> 89000	1370			0.9	6350						
C[C@H](NP(=O)(OC[C@H]1O[C@@](C#N)(c2ccc3c(N)ncnn23)[C@](C)(O)[C@@H]1O)Oc1ccccc1)C(=O)OC1CCCC1 (stereo partly drawn)	840	0.95	0.5	5.86	0.37	10 (≈ 16.7 µM)	2.2	> 89000	450			6	2800					Active	
C#C[C@@]1(c2ccc3c(N)ncnn23)O[C@H](CO)[C@@H](O)[C@@]1(C)O									> 89000										
CC(C)OC(=O)[C@H](C)NP(=O)(OC[C@H]1O[C@@](C#N)(c2ccc3c(N)ncnn23)[C@](C)(O)[C@@H]1O)Oc1ccccc1 (stereo partly drawn)	530	0.9	> 10.2	8.92	0.16	306 (≈ 533 µM)	1.8	> 89000	1050	20		1.9	5650	10	0.16	0.99	Stable		
CCC(CC)COC(=O)[C@H](C)NP(=O)(OC[C@H]1O[C@@](C#N)(c2ccc3c(N)ncnn23)[C@](C)(O)[C@@H]1O)Oc1ccccc1 (stereo partly drawn)	2260	0.97	1.23	7.2	0.36	1.8 (≈ 2.92 µM)	2.7	35000	440			5.4	8330	7.9	0.02	0.21			
C[C@H](NP(=O)(OC[C@H]1O[C@@](C#N)(c2ccc3c(N)ncnn23)[C@](C)(O)[C@@H]1O)Oc1ccccc1)C(=O)OC(C)(C)C (stereo partly drawn)		0.84	> 10.2	31.1	0.67	380 (≈ 646 µM)	2.2	> 89000	> 89000										
CC[C@@H](C)OC(=O)[C@H](C)NP(=O)(OC[C@H]1O[C@@](C#N)(c2ccc3c(N)ncnn23)[C@](C)(O)[C@@H]1O)Oc1ccccc1 (stereo partly drawn)	1870	0.94	7.68	37.5	0.75	151 (≈ 257 µM)	1.9	> 89000	980					8.1	0.14	0.46	Stable		
